Calls of active or inactive are those of the source. The calls are words filed in the database; no cut-off is given here.
Key:
Acetylcholinesterase [1] = target: Acetylcholinesterase (Electrophorus electricus, UniProt O42275); experiment: Inhibition of electric eel AChE pretreated for 20 mins followed by acetylthiocholine iodide substrate addition measured for 5 mins by Ellman's method
Cholinesterase [2] = target: T1, Cholinesterase (Equus caballus, UniProt P81908); experiment: Inhibition of horse serum BChE pretreated for 20 mins followed by butyrylthiocholine iodide substrate addition measured for 5 mins by Ellman's method
T1 sequence (P81908 whole entry): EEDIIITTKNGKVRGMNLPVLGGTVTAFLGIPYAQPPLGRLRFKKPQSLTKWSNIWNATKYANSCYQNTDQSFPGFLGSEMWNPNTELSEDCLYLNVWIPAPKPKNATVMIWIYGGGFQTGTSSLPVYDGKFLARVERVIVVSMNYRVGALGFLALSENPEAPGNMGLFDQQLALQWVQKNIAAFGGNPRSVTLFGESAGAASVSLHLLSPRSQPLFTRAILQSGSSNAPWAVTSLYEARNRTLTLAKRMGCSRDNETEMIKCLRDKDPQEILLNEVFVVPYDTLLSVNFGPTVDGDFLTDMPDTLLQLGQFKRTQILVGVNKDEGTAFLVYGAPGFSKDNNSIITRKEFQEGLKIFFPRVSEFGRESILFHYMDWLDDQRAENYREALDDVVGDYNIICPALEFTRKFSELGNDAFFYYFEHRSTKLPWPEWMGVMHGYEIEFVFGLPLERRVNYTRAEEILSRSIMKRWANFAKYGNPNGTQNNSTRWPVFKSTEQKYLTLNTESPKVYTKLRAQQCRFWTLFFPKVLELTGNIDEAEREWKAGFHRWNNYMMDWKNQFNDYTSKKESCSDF

[3] = target: Cholinesterase (Equus caballus) (UniProt P81908); experiment: Inhibition of horse serum BChE at 10 uM pretreated for 20 mins followed by butyrylthiocholine iodide substrate addition measured for 5 mins by Ellman's method relative to control
Chain of Cholinesterase (Equus caballus) (P81908 whole entry): as above
Method in brief: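 Ellman colorimetric assay. BChE (0.9 U/mL stock in 0.1 M PB pH 8.0) with DTNB (3.3 mM stock in pH 7.0 PB plus NaHCO₃) and inhibitor (1×10^-4 to 1×10^-9 M, five to seven concentrations; or single 10 µM point) preincubated 20 min at 25 °C. Butyrylthiocholine iodide (0.05 mM stock) then added and absorbance read at 412 nm for 5.0 min. IC50 from nonlinear regression of log response curves, mean of ≥3 independent runs.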

[4] = Neuroprotective activity against NMDA-induced toxicity in human SH-SY5Y cells assessed as cell viability at 5 uM incubated for 48 hrs by MTT assay relative to control; type: functional; details: read-out: Activity
Method in brief: (§1)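 SH-SY5Y in DMEM with 2% FBS, seeded ~5,000 cells/well and grown 1 day. Co-exposed 48 h at 37 °C to NMDA (250 µM final) plus test compound. MTT (0.5% w/v) added for 4 h, formazan dissolved in DMSO/ethanol 1:1, absorbance read. Triplicates as % of untreated control, mean ± SEM; one-way ANOVA with Dunnett's test.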

Cholinesterase [5] = target: T1, Cholinesterase; experiment: Stability assessed as horse serum BChE mediated compound hydrolysis at 300 x 10^-6M at pH 8 measured every 5 mins for 1 hr by UV-Vis spectra analysis; type: ADME; details: buffer, pH 8, 1 h, 300 µM
Acetylcholinesterase [6] = target: T2, Acetylcholinesterase (Homo sapiens, UniProt P22303); experiment: Inhibition of human AChE pretreated for 20 mins followed by acetylthiocholine iodide substrate addition measured for 5 mins by Ellman's method
T2 sequence (P22303 whole entry): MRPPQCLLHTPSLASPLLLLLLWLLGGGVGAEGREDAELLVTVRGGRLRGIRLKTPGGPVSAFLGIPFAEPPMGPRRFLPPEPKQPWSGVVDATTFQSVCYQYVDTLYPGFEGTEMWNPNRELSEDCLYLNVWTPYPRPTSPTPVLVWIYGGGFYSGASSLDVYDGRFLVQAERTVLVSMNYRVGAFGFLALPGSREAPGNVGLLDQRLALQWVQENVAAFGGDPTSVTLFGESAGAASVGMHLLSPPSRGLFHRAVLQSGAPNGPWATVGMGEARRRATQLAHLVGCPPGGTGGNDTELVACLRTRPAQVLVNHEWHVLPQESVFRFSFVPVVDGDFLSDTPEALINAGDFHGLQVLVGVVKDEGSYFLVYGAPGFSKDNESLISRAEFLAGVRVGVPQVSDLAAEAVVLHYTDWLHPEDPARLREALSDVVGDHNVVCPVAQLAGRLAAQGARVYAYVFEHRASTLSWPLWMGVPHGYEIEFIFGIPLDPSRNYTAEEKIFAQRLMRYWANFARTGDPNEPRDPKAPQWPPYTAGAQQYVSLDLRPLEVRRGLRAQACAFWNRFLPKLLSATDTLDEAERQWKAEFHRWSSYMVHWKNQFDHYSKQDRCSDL
Method in brief: (§2)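 Ellman colorimetric assay with DTNB (3.3 mM stock, pH 7.0 PB). Test compound (five to seven concentrations, 1×10^-4 to 1×10^-9 M; or single 10 µM point) preincubated with enzyme 20 min at 25 °C in 0.1 M PB pH 8.0. Rate followed at 412 nm for 5.0 min after adding thiocholine substrate (0.05 mM). IC50 by nonlinear regression, mean of ≥3 independent determinations.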

Cholinesterase [7] = target: Cholinesterase (Homo sapiens, UniProt P06276); experiment: Inhibition of human BChE pretreated for 20 mins followed by butyrylthiocholine iodide substrate addition measured for 5 mins by Ellman's method; method in brief: as §2
Chain of Cholinesterase (Homo sapiens, UniProt P06276) (P06276 whole entry): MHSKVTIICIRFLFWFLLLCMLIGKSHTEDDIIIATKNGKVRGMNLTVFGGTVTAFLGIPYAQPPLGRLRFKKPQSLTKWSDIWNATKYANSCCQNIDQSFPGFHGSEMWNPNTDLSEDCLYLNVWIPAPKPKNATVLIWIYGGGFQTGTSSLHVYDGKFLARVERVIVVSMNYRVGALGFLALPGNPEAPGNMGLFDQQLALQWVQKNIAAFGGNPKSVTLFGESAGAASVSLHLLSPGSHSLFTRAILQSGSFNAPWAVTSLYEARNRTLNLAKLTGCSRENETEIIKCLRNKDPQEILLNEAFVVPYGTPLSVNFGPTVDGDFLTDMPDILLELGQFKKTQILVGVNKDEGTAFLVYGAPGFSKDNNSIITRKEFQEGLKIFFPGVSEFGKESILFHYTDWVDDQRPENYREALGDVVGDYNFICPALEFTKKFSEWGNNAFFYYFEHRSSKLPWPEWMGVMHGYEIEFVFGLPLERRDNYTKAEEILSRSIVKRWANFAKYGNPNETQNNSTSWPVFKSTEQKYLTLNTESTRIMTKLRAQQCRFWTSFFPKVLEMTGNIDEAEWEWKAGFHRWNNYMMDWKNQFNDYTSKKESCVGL

[8] = Neurotoxicity against human SH-SY5Y cells assessed as growth inhibition measured after 48 hrs by MTT assay; type: toxicity, cell-based; details: for GI50 at 48 h: SH-SY5Y cells; for growth inhibition (GI): sh-sy5y, 48 h
Method in brief: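 SH-SY5Y grown in DMEM/10% FBS, then treated in reduced-serum (2% FBS) medium. Compounds from 20 mM DMSO stock, tested at 0.1-1000 µM for 48 h after 1-day attachment at ~5,000 cells/well. MTT 4 h, DMSO/ethanol solubilization, absorbance. Triplicate wells, % of untreated control. GI50 from dose-response.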

[9] = Neurotoxicity against human U87 cells assessed as growth inhibition measured after 48 hrs by MTT assay; type: toxicity, cell-based, U-87MG ATCC
Method in brief: (§3)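 Cells kept in DMEM with 10% FBS, 2 mM L-glutamine, penicillin/streptomycin, 37 °C, 5% CO₂. Seeded ~5,000 cells/well, 1 day, then exposed to compound at 0.1-500 µM for 48 h. MTT 0.5% (w/v) added for 4 h, formazan dissolved in DMSO/ethanol 1:1, absorbance read. Triplicates, as % of untreated control. GI50 from concentration-response curves.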

[10] = Cytotoxicity against human MCF7 cells assessed as growth inhibition measured after 48 hrs by MTT assay; type: toxicity, cell-based; method in brief: as §3
[11] = Hepatotoxicity against human HepG2 cells assessed as growth inhibition measured after 48 hrs by MTT assay; type: toxicity, cell-based; method in brief: as §3
SH-SY5Y = experiment: Neuroprotective activity against NMDA-induced toxicity in human SH-SY5Y cells assessed as increase in cell viability at 0.5 uM incubated for 48 hrs by MTT assay; type: functional, cell-based
Method in brief: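 SH-SY5Y at ~5,000 cells/well in reduced-serum (2% FBS) medium co-exposed 48 h at 37 °C to NMDA (250 µM final) and compound. Viability by MTT, as % of NMDA-untreated cells. Mean ± SEM; one-way ANOVA with Dunnett's test, P < 0.05 significant.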

Cholinesterase [12] = target: T1, Cholinesterase; experiment: Stability assessed as horse serum BChE mediated compound hydrolysis at 300 x 10^-7M at pH 8 measured every 5 mins for 1 hr by UV-Vis spectra analysis; type: ADME; details: buffer, pH 8, 1 h, 30 µM
Cholinesterase [13] = target: T1, Cholinesterase; experiment: Competitive inhibition of horse serum BChE in presence of varying levels of butyrylthiocholine iodide substrate by Lineweaver-burk plot method
Method in brief: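 Lineweaver-Burk fit (1/v vs 1/[S]) using fixed enzyme at 0.09 U×mL^-1, substrate varied 25−250 µM, run without inhibitor and with inhibitor at four concentrations spanning 0.5-5.0 nM.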

Acetylcholinesterase [14] = target: T2, Acetylcholinesterase; experiment: Inhibition of human AChE at 10 uM pretreated for 20 mins followed by acetylthiocholine iodide substrate addition measured for 5 mins by Ellman's method relative to control; method in brief: as §2
[15] = Neuroprotective activity against NMDA-induced toxicity in human SH-SY5Y cells assessed as cell viability at 0.5 uM incubated for 48 hrs by MTT assay relative to control; type: functional; details: read-out: Activity; method in brief: as §1

Chain of Acetylcholinesterase (Electrophorus electricus, UniProt O42275) (O42275 whole entry): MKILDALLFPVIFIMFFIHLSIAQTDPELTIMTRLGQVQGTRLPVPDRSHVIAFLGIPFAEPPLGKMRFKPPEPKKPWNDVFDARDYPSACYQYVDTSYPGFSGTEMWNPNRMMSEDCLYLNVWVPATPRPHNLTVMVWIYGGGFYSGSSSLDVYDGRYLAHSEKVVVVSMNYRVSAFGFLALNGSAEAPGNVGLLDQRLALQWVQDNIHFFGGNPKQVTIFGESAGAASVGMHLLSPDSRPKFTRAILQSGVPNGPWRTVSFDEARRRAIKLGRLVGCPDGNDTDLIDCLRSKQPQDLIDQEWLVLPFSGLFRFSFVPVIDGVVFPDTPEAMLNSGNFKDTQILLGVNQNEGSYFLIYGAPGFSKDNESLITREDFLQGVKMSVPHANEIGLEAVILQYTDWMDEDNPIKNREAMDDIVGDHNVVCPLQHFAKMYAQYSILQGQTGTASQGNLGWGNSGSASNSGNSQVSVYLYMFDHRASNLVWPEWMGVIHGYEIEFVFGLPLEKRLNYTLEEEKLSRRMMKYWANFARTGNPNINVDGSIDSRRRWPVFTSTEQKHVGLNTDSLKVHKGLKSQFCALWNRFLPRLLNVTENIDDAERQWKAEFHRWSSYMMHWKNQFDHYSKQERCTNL

Work on CCOC(=O)CCCn1c2c(c3ccccc31)C(=O)NCCC2 yielded an IC50 (Acetylcholinesterase [1]) of 60 µM and an IC50 (Cholinesterase [2]) of 25.7 µM.

Work on O=C1NCCCc2c1c1ccccc1n2CCCc1ccccc1 yielded an inhibition [3] of 20%.

With O/N=C1\CCCc2c1c1ccccc1n2CCc1ccccc1 the inhibition [3] was 5%.

Compound CC(C)CCn1c2c(c3ccccc31)C(=O)NCCC2 has an IC50 (Acetylcholinesterase [1]) of 100 µM and an IC50 (Cholinesterase [2]) of 22.3 µM.

With O=C1NCCCc2c1c1ccccc1n2Cc1ccccc1 the inhibition [3] was 25%.

O=C1NCCCc2c1c1ccccc1n2CCc1ccccc1 showed a viability at 5 µM [4] of 76.9%, an IC50 (Acetylcholinesterase [1]) of 20 µM and an IC50 (Cholinesterase [2]) of 0.024 µM. The Stability (Cholinesterase [5]) was “Stable”, the IC50 (Acetylcholinesterase [6]) was 12.6 µM and the IC50 (Cholinesterase [7]) was 0.013 µM. For the same compound, the GI50 at 48 h [8] was 138 µM, the “growth inhibition (GI)” value [8] was “Dose-dependent effect” and the GI50 at 48 h [9] was 288 µM. For the same compound, the GI50 at 48 h [10] was 170 µM, the GI50 at 48 h [11] was 120 µM and the Activity (SH-SY5Y) was “Active”.

In the case of O=C1NCCCc2c1c1ccccc1n2CCc1ccc(F)cc1, the viability at 5 µM [4] is reported as 76.6%, the IC50 (Cholinesterase [2]) is reported as 0.23 µM and the IC50 (Acetylcholinesterase [6]) is reported as 10 µM. The IC50 (Cholinesterase [7]) was 5 µM, the GI50 at 48 h [8] was 251 µM and the “growth inhibition (GI)” value [8] was “Dose-dependent effect”. For the same compound, the GI50 at 48 h [9] was > 500 µM, the GI50 at 48 h [10] was > 500 µM and the GI50 at 48 h [11] was 230 µM.

For O=C1CCCc2c(c3ccccc3n2CCc2ccccc2)N1, the inhibition [3] was 25% and the Stability (Cholinesterase [12]) was “Stable”.

For O=C1NCCCc2c1c1cc(F)ccc1n2CCc1ccccc1, the IC50 (Cholinesterase [2]) was 0.028 µM.

Work on CC(=O)OCCCCn1c2c(c3ccccc31)C(=O)NCCC2 yielded an IC50 (Cholinesterase [2]) of 10.7 µM.

In the case of CCOC(=O)NCCCn1c2c(c3ccccc31)C(=O)NCCC2, the IC50 (Acetylcholinesterase [1]) is reported as 110 µM and the IC50 (Cholinesterase [2]) is reported as 15 µM.

For O=C1NCCCc2c1c1ccccc1n2CCc1ccc(Cl)cc1, the IC50 (Cholinesterase [2]) was 1.9 µM.

With O=C1NCCCc2c1c1ccccc1n2CCc1cccc(F)c1 the IC50 (Cholinesterase [2]) was 0.0015 µM, the Ki (Cholinesterase [13]) was 0.0007 µM and the inhibition (Acetylcholinesterase [14]) was 6%. For the same compound, the IC50 (Cholinesterase [7]) was 0.0018 µM, the GI50 at 48 h [8] was 2.61 µM and the “growth inhibition (GI)” value [8] was “Dose-dependent effect”. The GI50 at 48 h [9] was 162 µM, the GI50 at 48 h [10] was 162 µM and the GI50 at 48 h [11] was 159 µM. The viability at 0.5 µM [15] was 70%.

In the case of Cc1ccc(CCn2c3c(c4ccccc42)C(=O)NCCC3)cc1, the IC50 (Cholinesterase [2]) is reported as 68.2 µM.

O=C1CCCc2c1c1ccccc1n2CCc1ccccc1 showed an IC50 (Acetylcholinesterase [1]) of 10 µM and an IC50 (Cholinesterase [2]) of 10 µM.

Work on CN1CCCc2c(c3ccccc3n2CCc2ccccc2)C1=O yielded an IC50 (Acetylcholinesterase [1]) of 44.8 µM and an inhibition [3] of 10%.

Compound O=C1NCCCc2c1c1ccccc1n2CCc1cccc(Cl)c1 has an IC50 (Cholinesterase [2]) of 0.065 µM.

For CC12CC3CC(C)(C1)CC(N)(C3)C2 [MEMANTINE], the viability at 5 µM [4] was 68%, the GI50 at 48 h [8] was 145 µM and the “growth inhibition (GI)” value [8] was “Dose-dependent effect”.

O=c1[nH]cc(F)c(=O)[nH]1 [FLUOROURACIL] gave a GI50 at 48 h [9] of 13 µM, a GI50 at 48 h [10] of 4.5 µM and a GI50 at 48 h [11] of 7 µM.

Compound CCCNC(=O)c1cn(CCc2ccccc2)c2ccccc12 has an IC50 (Acetylcholinesterase [1]) of 10.3 µM and an IC50 (Cholinesterase [2]) of 12.6 µM.

With Cl.c1ccc(CCn2c3c(c4ccccc42)CNCCC3)cc1 the IC50 (Cholinesterase [2]) was 1.14 µM, the GI50 at 48 h [8] was 5.6 µM and the “growth inhibition (GI)” value [8] was “Dose-dependent effect”. The GI50 at 48 h [9] was 41 µM, the GI50 at 48 h [10] was 28 µM and the GI50 at 48 h [11] was 25 µM. For the same compound, the viability at 0.5 µM [15] was 76%.
